These results are taken from ChEMBL document CHEMBL3994613, “Diaryltriazenes as antibacterial agents against methicillin resistant Staphylococcus aureus (MRSA) and Mycobacterium smegmatis” (Eur J Med Chem, 2017).

Series [1] deals with Mycolicibacterium smegmatis. The series can be described thus: Antimycobacterial activity against Mycobacterium smegmatis MC2 155 after 94 to 98 hrs by microdilution method. The class given is functional. As to conditions: str. MC2 155. In a few lines: (§1)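 Microdilution in TSB broth. Inoculum from colonies grown 96 h on TSA, final 1×10^5 CFU/mL, aerobic 94–98 h at 37 °C, growth read on a plate reader, at least duplicate.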
(In broth dilution the organism is exposed to a series of concentrations in liquid medium.)

In series [2] the test system is Mycolicibacterium smegmatis. The series can be described thus: Bactericidal activity against Mycobacterium smegmatis MC2 155 after 96 hrs by microdilution method. The class given is functional. To be noted: str. MC2 155, 96 h. The method, boiled down:
as §1

In series [3] the test system is Staphylococcus aureus. Description: Antibacterial activity against methicillin-resistant Staphylococcus aureus USA300 after 18 to 20 hrs by microdilution method. The class given is functional. The method, boiled down:
(§2)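 EUCAST broth microdilution in LB broth. Inoculum prepared by direct colony suspension from 20–24 h LB agar (E. coli DH10β) or 5% sheep blood BHI agar (MRSA USA300) growth. Final inoculum 2×10^4 CFU/mL, 18–20 h aerobic at 37 °C, growth read on a plate reader, at least duplicate.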

Series [4] relates to Staphylococcus aureus. The series can be described thus: Bactericidal activity against methicillin-resistant Staphylococcus aureus USA300 after 18 to 20 hrs by microdilution method. In kind it is functional. In a few lines: as §2
Series [5] relates to Escherichia coli. Description: Antibacterial activity against Escherichia coli DH10beta harboring pHuLUC3 after 18 to 20 hrs by microdilution method. The class given is functional. In a few lines:
as §2

A further series relates to Saccharomyces cerevisiae. Description: Antibacterial activity against Saccharomyces cerevisiae after 18 to 20 hrs by microdilution method. The method, boiled down: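 Microdilution in YEP broth against wild-type yeast grown on YEP agar. Final inoculum 1×10^5 CFU/mL. Read after 18–20 h aerobic incubation at 30 °C on plate reader, at least one duplicate.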
The test system of series [6] is Staphylococcus aureus. Description: Induction of membrane integrity impairment in Staphylococcus aureus USA300 assessed as cells with intact membrane at 2 ug/ml measured after 30 mins by Baclight assay relative to control. The class given is functional. In a few lines: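 LIVE/DEAD BacLight fluorescence assay. Dye was then added and incubated 15 min in the dark at room temperature. Intact membrane % came from a live/dead (isopropanol-killed) standard curve, at least triplicate, mean±SD.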

Series [7] concerns Staphylococcus aureus. Description: Antibacterial activity against methicillin-resistant Staphylococcus aureus 1653 after 18 to 20 hrs by broth microdilution method. In kind it is functional. The method, boiled down: (§3)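 EUCAST broth microdilution in LB broth. Inoculum from 20–24 h colonies on 5% sheep blood BHI agar, final 3×10^4 CFU/mL, 18–20 h aerobic at 37 °C, plate reader, at least duplicate.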

In series [8] the test system is Staphylococcus aureus. The series can be described thus: Bactericidal activity against methicillin-resistant Staphylococcus aureus 1653 after 18 to 20 hrs by broth microdilution method. In kind it is functional. In a few lines: as §3
Series [9] concerns Streptococcus pneumoniae. Description: Antibacterial activity against Streptococcus pneumoniae R6 after 18 to 20 hrs by broth microdilution method. In kind it is functional. The method, boiled down: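 Broth microdilution per EUCAST in BHI broth. Inoculum from colonies on BHI agar with 5% sheep blood, final 5×10^4 CFU/mL. Read after 18–20 h anaerobic incubation at 37 °C.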

The test system of series [10] is Streptococcus pneumoniae. Description: Bactericidal activity against Streptococcus pneumoniae R6 after 18 to 20 hrs by broth microdilution method. In kind it is functional.
The test system of series [11] is Bacillus subtilis. The series can be described thus: Antibacterial activity against Bacillus subtilis ATCC 6051 after 18 to 20 hrs by broth microdilution method. The class given is functional. In a few lines: (§4)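 Broth microdilution per EUCAST in LB broth. Inoculum from 20–24 h colonies by CLSI direct colony suspension (LB agar for E. coli), final 2×10^4 CFU/mL. Read after 18–20 h aerobic incubation at 37 °C on plate reader, at least one duplicate.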

Series [12] concerns Bacillus subtilis. Description: Bactericidal activity against Bacillus subtilis ATCC 6051 after 18 to 20 hrs by broth microdilution method. The class given is functional.
Series [13] deals with Enterococcus faecalis. Description: Antibacterial activity against vancomycin resistant Enterococcus faecalis 501 after 18 to 20 hrs by broth microdilution method. The class given is functional. The method, boiled down:
(§5)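 EUCAST microdilution in BHI broth. Inoculum from 20–24 h colonies on 5% sheep blood BHI agar, final 3×10^4 CFU/mL, 18–20 h aerobic at 37 °C, plate reader, at least duplicate.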

For another series, the system named is Pseudomonas aeruginosa. Description: Antibacterial activity against Pseudomonas aeruginosa PA0001 after 18 to 20 hrs by broth microdilution method. The class given is functional. The method, boiled down:
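EUCAST broth microdilution in LB broth. Inoculum from 20–24 h LB agar colonies (CLSI direct colony suspension), final 3×10^4 CFU/mL. Aerobic incubation 18–20 h at 37 °C, plate-reader read-out, at least one duplicate.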

The test system of series [14] is Klebsiella pneumoniae. The series can be described thus: Antibacterial activity against Klebsiella pneumoniae ATCC 13882 after 18 to 20 hrs by broth microdilution method. The class given is functional. In a few lines: (§6)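 Broth microdilution per EUCAST in TSB broth. Inoculum prepared by CLSI direct colony suspension from 20–24 h TSA colonies, final 3×10^4 CFU/mL. Aerobic incubation for 18–20 h at 37 °C, growth read on plate reader, at least one duplicate.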

The subject of series [15] is Klebsiella pneumoniae. The series can be described thus: Antibacterial activity against Klebsiella pneumoniae ATCC 700603 after 18 to 20 hrs by broth microdilution method. The class given is functional. The method, boiled down: as §6
Series [16] relates to Acinetobacter baumannii. Description: Antibacterial activity against Acinetobacter baumannii ATCC 19606 after 18 to 20 hrs by broth microdilution method. The class given is functional. To be noted: ATCC 19606 = CIP 70.34 = JCM 6841. In a few lines:
as §6

Series [17] has as its system Acinetobacter baumannii. Description: Antibacterial activity against Acinetobacter baumannii ATCC BAA-1605 after 18 to 20 hrs by broth microdilution method. In kind it is functional. The method, boiled down: as §6
Series [18] can be described thus: Solubility of the compound in water. The class given is physicochemical. As to conditions: buffer.
The nature of series [19]: Stability of the compound in water. The class given is physicochemical. To be noted: buffer.
Series [20] in a line: Stability of the compound in organic solvent. In kind it is physicochemical.
Series [21] in a line: Stability of the compound in solid state. In kind it is physicochemical.
In series [22] the test system is Escherichia coli. The series can be described thus: Antibacterial activity against Escherichia coli D22 after 18 to 20 hrs by microdilution method. In kind it is functional. In a few lines: as §4
For series [23], the system named is Escherichia coli. The series can be described thus: Antibacterial activity against N43 CGSC 5583 knock out Escherichia coli after 18 to 20 hrs by microdilution method. In kind it is functional. In a few lines: as §4
Series [24] relates to Enterococcus faecalis. The series can be described thus: Bactericidal activity against vancomycin resistant Enterococcus faecalis 501 after 18 to 20 hrs by broth microdilution method. The class given is functional. The method, boiled down: as §5
In series [25] the test system is Escherichia coli. Description: Bactericidal activity against Escherichia coli D22 after 18 to 20 hrs by microdilution method. In kind it is functional.
For series [26], the system named is Staphylococcus aureus. Description: Induction of membrane integrity impairment in Staphylococcus aureus USA300 assessed as cells with intact membrane at 8 ug/ml measured after 30 mins by Baclight assay relative to control. The class given is functional. The method, boiled down:
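LIVE/DEAD BacLight fluorescence assay. Live cells in 0.85% NaCl at OD600 0.2 were exposed to compound in DMSO for 30 min at 37 °C. Dye was then added and incubated 15 min in the dark at room temperature. Fluorescence read at ex 485 nm, em 530/630 nm. Intact membrane % came from a live/dead (isopropanol-killed) standard curve, at least triplicate, mean±SD.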

Values after ≈ are worked out from the molar mass of the structure shown.

The MBC is the lowest tested concentration that kills the bacteria rather than only halting them. Read a low MBC as more potent killing.

Turning to `O=C(c1ccccc1F)N(/N=N/c1ccc([N+](=O)[O-])cc1C(F)(F)F)c1ccc([N+](=O)[O-])cc1C(F)(F)F`, the MIC was 16 µg/mL (≈ 29.3 µM) in series [1]; 0.25 µg/mL (≈ 0.458 µM) in the series with Staphylococcus aureus [3]; more than 128 µg/mL against Escherichia coli [5]; more than 128 µg/mL against Saccharomyces cerevisiae; 0.5 µg/mL (≈ 0.917 µM) in the series on Staphylococcus aureus [7]; 0.5 µg/mL (≈ 0.917 µM) in the series with Streptococcus pneumoniae [9]. Also, the MIC was 2 µg/mL (≈ 3.67 µM) against Bacillus subtilis [11]; more than 128 µg/mL with Enterococcus faecalis [13]; more than 128 µg/mL with Pseudomonas aeruginosa; more than 128 µg/mL against Klebsiella pneumoniae [14]; more than 128 µg/mL in the series on Klebsiella pneumoniae [15]; more than 128 µg/mL against Acinetobacter baumannii [16]. For the same molecule, the MIC against Acinetobacter baumannii [17], in the series on Escherichia coli [22] and in the series with Escherichia coli [23] was more than 128 µg/mL each time. Further, the MBC in [2] is 128 µg/mL (≈ 235 µM); against Staphylococcus aureus [4], 0.5 µg/mL (≈ 0.917 µM); against Staphylococcus aureus [8], 4 µg/mL (≈ 7.34 µM); against Streptococcus pneumoniae [10] it was 1 µg/mL (≈ 1.83 µM); against Bacillus subtilis [12] it was more than 64 µg/mL. For the same molecule, the “Cells with intact membrane” value in the series with Staphylococcus aureus [6] turned out to be 103.8%. Also, the solubility entry in series [18] was “Soluble”. Further, the Stability entry in [19], in series [20] and in series [21] was “Stable” throughout.

In the case of `FC(F)(F)c1cc(Cl)ccc1/N=N/Nc1ccc(Cl)cc1C(F)(F)F`, the MIC is 8 µg/mL (≈ 19.9 µM) in series [1]; 1 to 128 µg/mL (≈ 2.49 to 318 µM) in the series on Staphylococcus aureus [3]; more than 128 µg/mL with Escherichia coli [5]; more than 128 µg/mL in the series with Saccharomyces cerevisiae; 1 µg/mL (≈ 2.49 µM) in the series on Staphylococcus aureus [7]; 0.5 µg/mL (≈ 1.24 µM) against Streptococcus pneumoniae [9]. Moreover, the MIC was 1 µg/mL (≈ 2.49 µM) with Bacillus subtilis [11]; 2 µg/mL (≈ 4.97 µM) in the series with Enterococcus faecalis [13]; more than 128 µg/mL in the series with Pseudomonas aeruginosa; more than 128 µg/mL against Klebsiella pneumoniae [14]; more than 128 µg/mL in the series with Klebsiella pneumoniae [15]; more than 128 µg/mL in the series on Acinetobacter baumannii [16]. Besides, the MIC was more than 128 µg/mL against Acinetobacter baumannii [17], 2 µg/mL (≈ 4.97 µM) against Escherichia coli [22] and more than 128 µg/mL in the series on Escherichia coli [23]. In addition, the MBC in series [2] was 128 µg/mL (≈ 318 µM); in the series on Staphylococcus aureus [4], 1 µg/mL (≈ 2.49 µM); against Staphylococcus aureus [8], 1 µg/mL (≈ 2.49 µM); against Streptococcus pneumoniae [10], 1 µg/mL (≈ 2.49 µM); against Bacillus subtilis [12] it was 32 µg/mL (≈ 79.6 µM); with Enterococcus faecalis [24] it was more than 128 µg/mL. The same molecule yielded an MBC against Escherichia coli [25] of more than 128 µg/mL. In addition, in the series with Staphylococcus aureus [6], the “Cells with intact membrane” value turned out to be 31.2%. In addition, the solubility result in [18] was “Soluble”. In addition, the Stability result in series [19], in series [20] and in series [21] was “Stable” each time.

Turning to `O=[N+]([O-])c1ccc(/N=N/Nc2ccc([N+](=O)[O-])cc2Cl)c(Cl)c1`, the MIC is more than 128 µg/mL in series [1], 2 µg/mL (≈ 5.62 µM) against Staphylococcus aureus [3], more than 128 µg/mL in the series on Escherichia coli [5] and more than 128 µg/mL against Saccharomyces cerevisiae. This molecule returned an MBC against Staphylococcus aureus [4] of 4 µg/mL (≈ 11.2 µM). In the series on Staphylococcus aureus [26], the Activity is listed as 64.6%.
